The conditions of data set [1]: previously reported; cited from earlier work.
For data set [2] the following is noted: mouse, oral, 10 mg/kg, plasma concentrations; cited from earlier work.
For data set [3] the following is noted: mouse liver microsomes, previously reported, cited from earlier work; for predicted Eh (M): predicted hepatic extraction ratio.
For data set [4] the following is noted: human liver microsomes; previously reported; cited from earlier work.
For data set [5] the following is noted: pH 7.4; previously reported; cited from earlier work.
The nature of data set [6]: In vitro metabolism in human liver microsomes. It is filed as in vitro ADME. As to conditions: for microsomal CLint: human, liver microsomes; for predicted Eh (H): predicted hepatic extraction ratio, human liver microsomes. Summed up:
(§1)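 Liver microsomes at 0.4 or 0.5 mg/mL protein were incubated at 37 °C with 0.5 or 1 μM test compound. Remaining compound in the supernatant was quantified by LC–MS at time points over 0–60 min. In vitro CLint and predicted hepatic extraction ratio were calculated from the depletion data.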

Data set [7] is described as follows: In vitro metabolism in mouse liver microsomes. The class given is in vitro ADME. The settings on record: for predicted Eh (M): predicted hepatic extraction ratio, mouse liver microsomes. The method in brief:
as §1

Data set [8] in a line: Kinetic aqueous solubility by nephelometry, pH 6.5. As to conditions: phosphate buffer, pH 6.5, aqueous buffer, kinetic from dmso stock. The class given is physicochemical. The method in brief: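 Test compound in DMSO was spiked into pH 6.5 phosphate buffer (final DMSO 1 v/v %) and incubated 30 min at room temperature. A solubility range was assigned by nephelometry.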
The test system of data set [9] is P. falciparum 3D7 parasites. The experiment in a line: P. falciparum 3D7 growth assay. The settings on record: Pf3D7 EC50 relative to 1. It is filed as cell-based.
A short description of data set [10]: Mouse pharmacokinetics after oral administration. It is filed as in vivo. The method in brief:
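Both arms used a single oral gavage dose. Plasma arm: male Swiss outbred mice, 20 mg/kg as a suspension in 0.5% CMC, 0.5% benzyl alcohol and 0.4% Tween 80. Plasma was sampled over 24 h and measured by LC–MS. Blood arm: 10 mg/kg in 0.1% methylcellulose. Serial blood was taken 0.5–24 h, lysed with water and analysed by LC–MS/MS. Parameters came from noncompartmental analysis.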

Data set [11] has as its system P. falciparum Pf3D7^0087/N9. The experiment in a line: SCID mouse model of P. falciparum infection. It is filed as in vivo. Summed up:
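NOD-scid IL2Rγnull mice (23–36 g) engrafted with human erythrocytes were infected iv with 20 × 10^6 Pf3D7^0087/N9 parasites. Test compound in 1% methylcellulose was given by oral gavage once daily for 4 days from day 3 (10–60 mg/kg), with actual doses verified by measuring the formulations. Parasitemia was measured by FACS and blood drug by LC–MS–MS. ED90 was set on day 7.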

Setting [12] is: male, Swiss outbred, plasma, 20 mg/kg.

≈ marks a conversion by molar mass, not a printed value. Read-outs that look alike come from different tables or passages of the source.

As usually defined, the microsomal CLint is a measure of how fast metabolising enzymes remove a compound, apart from limits set by blood flow. Read a high microsomal CLint as rapid turnover. Usually kinetic solubility stands for solubility judged after dilution from a stock solution rather than from solid. As usually defined, the AUC(0-inf) is total exposure, with the tail of the curve extrapolated. High values mean high exposure, low ones low exposure. For orientation: Cmax means the peak of the concentration-time curve. In general, Tmax refers to the time from dosing to the highest level.

Take `Cc1cc(Nc2ccc(S(F)(F)(F)(F)F)cc2)n2nc(C(C)(F)F)nc2n1` [Compound 1]: the “kinetic solubility pH 6.5” value in [1] was 12.5–25 μg/mL. Further, the AUCinf in data set [2] is 23 µM·h. Also, in data set [3], the “CLint (M)” value is given as 2.8 μL/min/mg protein and the “predicted Eh (M)” value is <0.2/<0.2. Besides, in [4], the “CLint (H)” value is reported as 4.3 μL/min/mg protein.

As for `Cc1cc(Nc2ccc(C(F)(F)F)nc2)n2nc(C(C)(F)F)nc2n1` [Compound 2], the “kinetic solubility pH 6.5” value in data set [1] is greater than 100 μg/mL. Moreover, in data set [5], the “log DpH7.4” value is recorded as 2.5. In [3], the “CLint (M)” value is less than 7 μL/min/mg protein and the “predicted Eh (M)” value is less than 0.01. Moreover, the “CLint (H)” value in data set [4] is given as 2.2 μL/min/mg protein.

Consider `Cc1nc(Nc2ccc(C)c(Cl)c2)c2c(C)noc2n1` [Compound 3], for which the microsomal CLint amounted to 6.2 µL/min/mg in data set [6] and 28 µL/min/mg in data set [7] (mouse, liver microsomes). Also, the “CLint (M)” value in data set [7] (mouse, liver microsomes) was “rapidly metabolized”.

`Cc1nc(NC2CCc3ccc(Cl)cc3C2)c2c(C)noc2n1` (centres unmarked) [Compound 9, N-(7-Chloro-1,2,3,4-tetrahydronaphthalen-2-yl)-3,6-dimethylisoxazolo[5,4-d]pyrimidin-4-amine] showed a solubility (kinetic) at 30 min in [8] of 1.6 to 3.1 µg/mL (≈ 4.87 to 9.43 µM). For the same molecule, the microsomal CLint was 36 µL/min/mg in data set [6] and 183 µL/min/mg in data set [7] (mouse, liver microsomes). In addition, the “predicted Eh (H)” value in [6] is listed as 0.59. Besides, in [7], the “predicted Eh (M)” value is listed as 0.89. Further, the “fold less potent than 1 on P. falciparum parasites” value in data set [9] was 2–4 fold.

Take `Cc1nc(NC2CCc3cc(Cl)ccc3C2)c2c(C)noc2n1` (centres unmarked) [Compound 10, N-(6-Chloro-1,2,3,4-tetrahydronaphthalen-2-yl)-3,6-dimethylisoxazolo[5,4-d]pyrimidin-4-amine]: the solubility (kinetic) at 30 min in data set [8] lay in the range of 1.6 to 3.1 µg/mL (≈ 4.87 to 9.43 µM). Besides, the microsomal CLint in [6] turned out to be 23 µL/min/mg; in data set [7] (mouse, liver microsomes) it was 179 µL/min/mg. In data set [6], the “predicted Eh (H)” value is listed as 0.47. Moreover, the “predicted Eh (M)” value in data set [7] is 0.89.

In data set [8], `Cc1nc(NC2CCc3ccc(Br)cc3C2)c2c(C)noc2n1` (centres unmarked) [Compound 11, N-(7-Bromo-1,2,3,4-tetrahydronaphthalen-2-yl)-3,6-dimethylisoxazolo[5,4-d]pyrimidin-4-amine] gave a solubility (kinetic) at 30 min of less than 1.6 µg/mL. In data set [6], the microsomal CLint is 32 µL/min/mg and the “predicted Eh (H)” value is reported as 0.56. This molecule displayed a microsomal CLint in data set [7] (mouse, liver microsomes) of 233 µL/min/mg. In data set [7], the “predicted Eh (M)” value is reported as 0.91. The “fold less potent than 1 on P. falciparum parasites” value in data set [9] is on record as 2–4 fold.

In turn, `Cc1nc(NC2CCc3cc(Br)ccc3C2)c2c(C)noc2n1` (centres unmarked) [Compound 12, N-(6-Bromo-1,2,3,4-tetrahydronaphthalen-2-yl)-3,6-dimethylisoxazolo[5,4-d]pyrimidin-4-amine] registered a solubility (kinetic) at 30 min in [8] of less than 1.6 µg/mL. Also, the microsomal CLint in data set [6] is 19 µL/min/mg; in [7] (mouse, liver microsomes) it was 138 µL/min/mg. Further, the “predicted Eh (H)” value in [6] is given as 0.42. In [7], the “predicted Eh (M)” value is given as 0.86.

The molecule `Cc1nc(NC2Cc3cc(F)c(F)cc3C2)c2c(C)noc2n1` [Compound 13, N-(5,6-Difluoro-2,3-dihydro-1H-inden-2-yl)-3,6-dimethylisoxazolo[5,4-d]pyrimidin-4-amine] yielded a kinetic solubility at 30 min in [8] of 3.1 to 6.3 µg/mL (≈ 9.8 to 19.9 µM). Besides, in data set [10] (setting [12]), the AUC(0-inf) came to 4.2 µM·h, the Cmax was determined as 2100 nM and the Tmax stood at 60 min. For the same molecule, in data set [6], the microsomal CLint was 17 µL/min/mg and the “predicted Eh (H)” value is recorded as 0.39. In [7] (mouse, liver microsomes), this molecule returned a microsomal CLint of 143 µL/min/mg. For the same molecule, in data set [7], the “predicted Eh (M)” value was 0.86.

For `Cc1nc(Nc2ccc(S(F)(F)(F)(F)F)cc2)c2c(C)noc2n1` [Compound 14, 3,6-Dimethyl-N-(4-(pentafluoro-l6-sulfanyl)phenyl)isoxazolo[5,4-d]pyrimidin-4-amine], the solubility (kinetic) at 30 min in data set [8] was in the range of 6.3 to 12.5 µg/mL (≈ 17.2 to 34.1 µM). In data set [10] (whole blood, 10 mg/kg), the AUC(0-inf) was determined as 3.8 µM·h, the highest level (Cmax) was 1300 nM and the Tmax is 45 min. In addition, in [11] (SCID mice, oral QD for 4 days, data collected 24 h after the last dose), the “ED90 (90% reduction in parasitemia)” value was roughly 63 mg/kg. For the same molecule, the “ED90 fold higher than that for 1” value in [11] (same SCID model, once daily (QD) dosing, comparison with 1 from ref 26) is listed as no less than 8 fold. In addition, in data set [6], the microsomal CLint was 20 µL/min/mg and the “predicted Eh (H)” value was 0.44. The molecule also came in with a microsomal CLint in data set [7] (mouse, liver microsomes) of 38 µL/min/mg. In addition, in [7], the “predicted Eh (M)” value is given as 0.63. Besides, the “fold less potent than 1 on P. falciparum parasites” value in [9] was 2–4 fold.

Take `Cc1nc(Nc2ccc(C(F)(F)F)cc2)c2c(C)noc2n1` [Compound 15, 3,6-Dimethyl-N-(4-(trifluoromethyl)phenyl)isoxazolo[5,4-d]pyrimidin-4-amine]: in data set [8], the kinetic solubility at 30 min was 6.3 to 12.5 µg/mL (≈ 20.4 to 40.5 µM). In addition, the microsomal CLint in [6] was found to be 24 µL/min/mg; in data set [7] (mouse, liver microsomes) it was 28 µL/min/mg. Further, the “predicted Eh (H)” value in [6] is listed as 0.48. Further, the “predicted Eh (M)” value in [7] is 0.55.

In [8], `Cc1nc(Nc2ccc(C(F)(F)F)nc2)c2c(C)noc2n1` [Compound 16, 3,6-Dimethyl-N-(6-(trifluoromethyl)pyridin-3-yl)isoxazolo[5,4-d]pyrimidin-4-amine] returned a kinetic solubility at 30 min of 25 to 50 µg/mL (≈ 80.8 to 162 µM). In data set [6], the microsomal CLint is 8 µL/min/mg and the “predicted Eh (H)” value is 0.25. In addition, the microsomal CLint in data set [7] (mouse, liver microsomes) worked out at 13 µL/min/mg. In addition, the “predicted Eh (M)” value in data set [7] is 0.36.

Molecule `Cc1nc(NC2Cc3cc(F)c(F)cc3C2)c2c(C(F)(F)F)noc2n1` [Compound 30, N-(5,6-Difluoro-2,3-dihydro-1H-inden-2-yl)-6-methyl-3-(Trifluoromethyl)isoxazolo[5,4-d]pyrimidin-4-amine] gave a solubility (kinetic) at 30 min in data set [8] of 1.6 to 3.1 µg/mL (≈ 4.32 to 8.37 µM). In addition, the microsomal CLint in [6] is 26 µL/min/mg; in data set [7] (mouse, liver microsomes), 328 µL/min/mg. The “predicted Eh (H)” value in data set [6] was 0.5. Moreover, in [7], the “predicted Eh (M)” value is recorded as 0.93.

For `Cc1nc(Nc2ccc(C(F)(F)F)cc2)c2c(C(F)(F)F)noc2n1` [Compound 31, 6-Methyl-3-(trifluoromethyl)-N-(4-(trifluoromethyl)phenyl)isoxazolo[5,4-d]pyrimidin-4-amine], the kinetic solubility at 30 min in data set [8] lay in the range of 1.6 to 3.1 µg/mL (≈ 4.42 to 8.56 µM). Also, in [6], the microsomal CLint came out at 13 µL/min/mg and the “predicted Eh (H)” value is 0.33. Besides, in [7] (mouse, liver microsomes), the microsomal CLint was determined as 76 µL/min/mg. In addition, the “predicted Eh (M)” value in [7] is recorded as 0.77.

For `Cc1nc(Nc2ccc(S(F)(F)(F)(F)F)cc2)c2c(C(F)(F)F)noc2n1` [Compound 32, 6-Methyl-N-(4-(pentafluoro-l6-sulfanyl)phenyl)-3-(trifluoromethyl)isoxazolo[5,4-d]pyrimidin-4-amine], the kinetic solubility at 30 min in [8] is less than 1.6 µg/mL. In addition, in [6], the microsomal CLint was 13 µL/min/mg and the “predicted Eh (H)” value is listed as 0.34. The same molecule came in with a microsomal CLint in [7] (mouse, liver microsomes) of 73 µL/min/mg. Moreover, in [7], the “predicted Eh (M)” value is on record as 0.76.

In data set [8], `Cc1noc2nc(C(F)(F)F)nc(Nc3ccc(C(F)(F)F)cc3)c12` [Compound 35, 3-Methyl-6-(trifluoromethyl)-N-(4-(trifluoromethyl)phenyl)isoxazolo[5,4-d]pyrimidin-4-amine] returned a solubility (kinetic) at 30 min of 1.6 to 3.1 µg/mL (≈ 4.42 to 8.56 µM). Further, the microsomal CLint came out at 18 µL/min/mg in data set [6] and 36 µL/min/mg in data set [7] (mouse, liver microsomes). Besides, the “predicted Eh (H)” value in data set [6] is recorded as 0.41. In data set [7], the “predicted Eh (M)” value is 0.61.

In turn, `Cc1noc2nc(C(F)(F)F)nc(Nc3ccc(S(F)(F)(F)(F)F)cc3)c12` [Compound 36, 3-Methyl-N-(4-(pentafluoro-l6-sulfanyl)phenyl)-6-(trifluoromethyl)isoxazolo[5,4-d]pyrimidin-4-amine] displayed a solubility (kinetic) at 30 min in data set [8] of 1.6 to 3.1 µg/mL (≈ 3.81 to 7.38 µM). In data set [6], the microsomal CLint was 10 µL/min/mg and the “predicted Eh (H)” value is 0.28. The molecule also came in with a microsomal CLint in data set [7] (mouse, liver microsomes) of 26 µL/min/mg. Also, in [7], the “predicted Eh (M)” value is 0.53.

(Values after PMC6120730 (ACS Omega, 2018).)
